Measurements from different studies.
Protocols differ between the studies behind these lines.
Target: Serine/threonine-protein kinase PLK1 (PLK1, Homo sapiens, UniProt P53350)

For `Cc1ccc(C(=O)NCc2ccsc2)cc1C#Cc1cn(C(C)C)c2ncnc(N)c12`, the activity vs control was 105% (enzyme activity, inhibitor; 1 µM).
With `O=C(CSc1nc2nccnc2c(=O)n1CCc1ccccc1)Nc1nccs1` the inhibition was 8% (enzyme activity, inhibitor; 10 µM).
`CCN(CC)CCNC(=O)c1c(C)[nH]c(/C=C2\C(=O)Nc3ccc(F)cc32)c1C` gave a remaining activity of 110% (enzyme activity, inhibitor; 1 µM).
`Cn1nc(C(=O)NCc2ccc(C(=O)O)cc2)cc1-c1ccc2[nH]ccc2c1` gave a remaining binding of 95% (cell-free assay, competition with immobilised ligand; 0.1 µM).
`CC(C)(C)c1nc2c(s1)c1nc(N)ncc1c1ccc(NS(=O)(=O)c3c(F)cccc3F)c(F)c12` gave a remaining activity of 101% (enzyme activity, inhibitor, radiometric; 1 µM).
For `O=C(Nc1ccc(Oc2ccc(F)cc2)cc1)N1CCc2ncccc2[C@H]1c1ccc(F)cc1`, the remaining binding was 78% (cell-free assay, competition with immobilised ligand; 1 µM).
`Cn1c(=O)n(-c2ccc(C(C)(C)C#N)cc2)c2c3cc(-c4cnc5ccccc5c4)ccc3ncc21` has a remaining activity of 95% (enzyme activity, inhibitor; 10 µM).
The remaining activity of `Cc1[nH]c(/C=C2\C(=O)Nc3ccc(F)cc32)c(C)c1C(=O)N[C@H]1CCN(C(=O)N(C)C)C1` is reported as 122% (enzyme activity, inhibitor; 1 µM).
With `Cc1sc(C(=O)NC2COC2)cc1-n1cc(NC(=O)Nc2c(F)cccc2Cl)cn1` the remaining activity was 102% (enzyme activity, inhibitor; 10 µM).
`Cc1ccc(C(=O)Nc2ccc(CN3CCN(C)CC3)c(C(F)(F)F)c2)cc1C#Cc1cnc2cccnn12` gave a remaining activity of 96% (enzyme activity, inhibitor; 23.5 nM).
The inhibition of `CN1CC(Oc2cnc(C#N)cc2-c2ccn3nc(NC(=O)C4CC4)cc3c2)C1` is reported as 6% (enzyme activity, inhibitor; 1 µM).
`Cn1cc(Cl)c2c(Oc3c(F)cc(Nc4cc(Cl)nc(N)n4)cc3F)ccnc21` has a remaining binding of 83% (cell-free assay, competition with immobilised ligand; 0.1 µM).
The remaining signal of `O=C1Nc2ccc(Cl)cc2C1=Cc1cc(Cl)c(O)c(Cl)c1` is reported as 99.8% (cell-free assay; 0.5 µM).
`CC(C)(O)[C@H]1CC[C@H](Nc2ccc3ncc(-c4cccc(C(F)(F)F)c4)n3n2)CC1` gave a remaining activity of 94.4% (enzyme activity, inhibitor; 1 µM).
`CCCOc1ccc(OC)c(F)c1C(=O)c1ccc(C(=O)N[C@@H]2CNC[C@H]2NC(=O)c2ccc3[nH]ncc3c2)cc1` has a remaining activity of 105% (enzyme activity, inhibitor; 10 µM).
With `Nc1nc(NC2CCCCC2)sc1C(=O)c1ccccc1` the remaining activity was 82% (enzyme activity, inhibitor; 10 µM).
`CS(=O)(=O)CCNCc1ccc(-c2ccc3ncnc(Nc4ccc(OCc5cccc(F)c5)c(Cl)c4)c3c2)o1` gave a remaining signal of 99% (cell-free assay; 0.5 µM).
`O=C(Nc1cnn(-c2csc(C(=O)NC3COC3)c2)c1)Nc1c(F)cccc1Cl` gave a remaining activity of 95.5% (enzyme activity, inhibitor; 5 µM).
`Oc1cccc(-c2nc(N3CCOCC3)c3oc4ncccc4c3n2)c1` has a remaining activity of 93% (enzyme activity, inhibitor; 10 µM).
`C=CC(=O)Nc1cc(Nc2nccc(Nc3cc(Cl)c(F)cc3C(C)(C)O)n2)c(OC)cc1N1CC[C@@H](N(C)C)C1` has an inhibition of 11% (enzyme activity, inhibitor; 1 µM).
`CNCc1ccccc1-c1csc([C@H](C)Nc2nc(C)nc3cc(OC)c(OC)cc23)c1` has a remaining binding of 85% (cell-free assay, competition with immobilised ligand; 1 µM).
With `COc1cc(Nc2c(C#N)cnc3cc(OCCCN4CCN(C)CC4)c(OC)cc23)c(Cl)cc1Cl` the remaining signal was 93.8% (cell-free assay; 0.5 µM).
The inhibition of `CSc1nc(C)c(-c2ccnc(Nc3ccc(N4CCOCC4)cc3)c2)[nH]1` is reported as 6.3% (enzyme activity, inhibitor; 10 µM).
For `COc1cc2ncnc(Nc3ccc(Oc4ccccc4)cc3C)c2cc1OC`, the inhibition was 3% (enzyme activity, inhibitor; 1 µM).
With `CCN1CCN(Cc2ccc(NC(=O)c3ccc(C)c(Oc4ccnc5[nH]ccc45)c3)cc2C(F)(F)F)CC1` the inhibition was -16.2% (target engagement in cells, inhibitor, chemoproteomics; Huh-7; 1 µM).
The remaining signal of `O=c1cc(N2CCOCC2)oc2c(-c3ccccc3)cccc12` is reported as 67.1% (cell-free assay; 0.5 µM).
For `O=C(NC[C@@H]1[C@H]2CN(C(=O)OCc3cc(C(F)(F)F)cc(C(F)(F)F)c3)C[C@@H]12)c1ccc2[nH]nnc2c1`, the remaining binding was 100% (cell-free assay, competition with immobilised ligand; 1 µM).
For `CN(C)C1CCN(CC#Cc2nn(C3CCCC3)c3nc(NCc4ccccc4)ncc23)C1` (stereo not shown), the inhibition was -5% (enzyme activity, inhibitor, FRET; 1 µM).
`CC(C)CC(=O)N1CCc2nc(-c3ccc(Br)cc3)nc(N(C)Cc3ccccc3)c2C1` has a remaining binding of 100% (cell-free assay, competition with immobilised ligand; 0.1 µM).
`FC(F)(F)Oc1cccc(-c2cnc3ccc(-c4ccncc4)nn23)c1` has an activity vs control of 93% (enzyme activity, inhibitor, radiometric; 1 µM).
The remaining binding of `O=C(O)[C@@H]1[C@@H](Cn2nnc3ccccc3c2=O)CC[C@H]1C(=O)c1ccc(OCCC2CCOCC2)cc1` is reported as 80% (cell-free assay, competition with immobilised ligand; 1 µM).
With `COc1cc(Nc2cnc(C#N)c(O[C@H](C)CN(C)C)n2)ncc1-c1cnn(C)c1` the remaining activity was 104% (enzyme activity, inhibitor, radiometric; 10 µM).
For `Cc1nc(C2CCN(C(=O)c3ccc(OC(F)(F)F)cc3N)CC2)c2ncc(N3CCN(C)CC3)cc2n1`, the remaining binding was 79% (cell-free assay, competition with immobilised ligand; 1 µM).
`CCOc1cc(-c2nncn2C)ccc1Nc1ncc2cc(C)nc(NCC(C)(C)C)c2n1` has an inhibition of 17% (enzyme activity, inhibitor, FRET; 1 µM).
